Active and inactive are the calls of the source. The rule behind the calls is not given here.
Key:
[1] = Cytotoxicity against African green monkey Vero E6 cells up to 2 mM; type: cell-based; settings: chlorocebus sabaeus
Vero = test: Antiviral activity against Influenza A H5N1 virus (A/duck/Novosibirsk/56/05) infected in African green monkey Vero cells assessed as reduction of virus-induced cytopathic effect; type: functional, cell-based; settings: Influenza A virus (A/duck/Novosibirsk/56/2005(H5N1))
[2] = Cytotoxicity against African green monkey Vero E6 cells; type: cell-based; settings: chlorocebus sabaeus
Outline: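 Cytotoxicity measured in Vero cells, […]; CC50 derived.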

Human alphaherpesvirus 1 = test: Antiviral activity against Herpes simplex virus type 1 L2 infected in African green monkey Vero E6 cells assessed as reduction of virus-induced cytopathic effect; type: functional, organism-based; settings: Human alphaherpesvirus 1, L2, Vero
Hepatitis C virus = test: Antiviral activity against Hepatitis C virus infected in African green monkey Vero cells assessed as reduction of virus-induced cytopathic effect; type: functional, organism-based, Hepacivirus hominis

Structure (SMILES)	Activity [1]	Activity (Vero)	CC50 [2]	IC50 (Human alphaherpesvirus 1)	IC50 (Hepatitis C virus)
NC(=O)c1nc(/C=C\c2cccc(F)c2)n([C@@H]2O[C@H](CO)[C@@H](O)[C@H]2O)n1	Non-toxic	inactive	–	–	–
NC(=O)c1nc(/C=C/c2ccccc2F)n([C@@H]2O[C@H](CO)[C@@H](O)[C@H]2O)n1 (mixture of isomers)	Non-toxic	inactive	–	–	–
NC(=O)c1nc(/C=C\c2ccc(C(F)(F)F)cc2)n([C@@H]2O[C@H](CO)[C@@H](O)[C@H]2O)n1	Non-toxic	inactive	–	–	–
NC(=O)c1nc(/C=C/c2ccc(F)cc2)n([C@@H]2O[C@H](CO)[C@@H](O)[C@H]2O)n1	–	inactive	3.4 µM	–	–
NC(=O)c1ncn([C@@H]2O[C@H](CO)[C@@H](O)[C@H]2O)n1 [RIBAVIRIN]	–	–	0.3 µM	10 µM	–
NC(=O)c1nc(/C=C/c2ccc(C(F)(F)F)cc2)n([C@@H]2O[C@H](CO)[C@@H](O)[C@H]2O)n1	–	–	–	–	0.09 µM
NC(=O)c1nc(/C=C/c2cccc(F)c2)n([C@@H]2O[C@H](CO)[C@@H](O)[C@H]2O)n1	Non-toxic	inactive	–	6.9 µM	–
NC(=O)c1nc(/C=C\c2ccc(F)cc2)n([C@@H]2O[C@H](CO)[C@@H](O)[C@H]2O)n1	Non-toxic	inactive	–	–	–

— ChEMBL document CHEMBL3813617, “An alternative route to the arylvinyltriazole nucleosides” (Bioorg Med Chem Lett, 2016)
